The source made the active and inactive calls. No cut-off for these calls is given here.

From ChEMBL document CHEMBL1212828, “Synthesis and biological evaluation of novel pyrazole compounds” (Bioorg Med Chem, 2010) come the findings set out here.

Data set [1] concerns Rattus norvegicus. Kind of data set: Antiinflammatory activity in Wistar albino rat assessed as inhibition of formalin-induced paw edema at 20 mg/kg, po administered 1 hr prior to formalin challenge measured after 1 hr relative to control. In kind it is functional. Summed up:
(§1)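 Male Wistar rats, 180–200 g, groups of five; single oral dose 1 h before 2% formalin (0.1 mL) into subplantar left hind paw under light ether anaesthesia. Paw volume read by water plethysmometer at baseline and 1, 2, 3, 4 h; % inhibition = control (Vt−Vo) minus treated (Vt−Vo), over control, ×100. Means ± SEM; ANOVA with Student–Newman–Keuls.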

The test system of data set [2] is Rattus norvegicus. The experiment in a line: Antiinflammatory activity in Wistar albino rat sub-acute inflammatory model assessed as inhibition of formalin-induced paw edema at 20 mg/kg, po administered 1 hr prior to formalin challenge measured on day 1 relative to control. The format is functional. Summed up: (§2)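 Male Wistar rats, 180–200 g, five per group, dosed orally 20 mg/kg daily for 7 consecutive days. Formalin (2%, 0.1 mL) injected subplantar into left hind paw under light ether 1 h after dosing, repeated on day 3. Paw volume measured plethysmographically on days 1 and 8; inhibition expressed relative to untreated controls.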

Data set [3] relates to Rattus norvegicus. The experiment in a line: Antiinflammatory activity in Wistar albino rat sub-acute inflammatory model assessed as inhibition of formalin-induced paw edema at 20 mg/kg, po administered 1 hr prior to formalin challenge measured on day 8 relative to control. The format is functional. Summed up:
as §2

The subject of data set [4] is Rattus norvegicus. Kind of data set: Antiinflammatory activity in Wistar albino rat assessed as inhibition of formalin-induced paw edema at 20 mg/kg, po administered 1 hr prior to formalin challenge measured after 3 hrs relative to control. In kind it is functional. The method in brief: as §1
In data set [5] the test system is THP-1. Kind of data set: Neuroprotective activity against LPS and IFN-gamma-stimulated neurotoxin production in human THP1 cell assessed as inhibition of THP1 cell secretion-induced toxicity to human SH-SY5Y cells after 72 hrs by MTT assay. In kind it is functional, cell-based. The settings on record: THP-1, 72 h. The method in brief:
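THP-1 cells pretreated 15 min with compound, then stimulated with LPS (0.5 µg/mL) plus IFN-γ (150 U/mL) for 24 h. Cell-free supernatant transferred to SH-SY5Y cells plated 24 h earlier (2 × 10^5 cells/mL). After 72 h, SH-SY5Y viability read by MTT (0.5 mg/mL, 1 h, 37 °C, OD570) or by LDH release (OD490, relative to Triton X-100 lysis). IC50 estimated.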

The subject of data set [6] is Rattus norvegicus. The experiment in a line: Toxicity in Wistar albino rat assessed as ulcerogenic activity at 300 mg/kg, po qd for 3 days. In kind it is organism-based. Also noted: dose 300 mg/kg, route oral. The settings on record: in vivo, 72 h. The method in brief:
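Rats in groups of five, fasted 12 h with water ad libitum; oral dosing in two equal portions at 0 and 12 h for three days, 300 mg/kg per day; control given 1% gum acacia. Killed 6 h after last dose; stomach opened along greater curvature, saline-washed, inspected under 3× lens for hyperemia, hemorrhage, erosion or ulcer.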

Data set [7] deals with THP-1. The experiment in a line: Antiinflammatory activity in human THP1 cells assessed as reduction in LPS and IFN-gamma-induced MCP level after 24 hrs. In kind it is functional, cell-based. Particulars: Homo sapiens, THP-1, 24 h; read-out: IC50. Summed up: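 THP-1 cells (5 × 10^5 cells/mL, DMEM-F12 with 5% FBS) pretreated 15 min with compound or DMSO vehicle, then stimulated with 0.5 µg/mL LPS plus 150 U/mL IFN-γ. After 24 h, MCP-1 in cell-free medium measured by ELISA. IC50 estimated from concentration–response; randomized block ANOVA.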

Data set [8] relates to Rattus norvegicus. Kind of data set: Antiinflammatory activity in Wistar albino rat assessed as inhibition of formalin-induced paw edema at 20 mg/kg, po administered 1 hr prior to formalin challenge measured after 4 hrs relative to control. The format is functional. Summed up:
as §1

For data set [9], the system named is Rattus norvegicus. The experiment in a line: Antiinflammatory activity in Wistar albino rat assessed as inhibition of turpentine oil-induced granuloma at 20 mg/kg, po qd for 7 days post turpentine oil challenge measured on day 8. In kind it is functional. Summed up: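 In ether-anaesthetized male Wistar rats (five per group) a dorsal subcutaneous pouch is formed with 2 mL air, then 0.5 mL turpentine oil is injected. Oral dosing at 20 mg/kg starts 1 h before turpentine and continues 7 days. On day 8 the exudate is drawn by syringe and its volume recorded; % inhibition = (Vcontrol − Vtreated)/Vcontrol × 100.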

For data set [10], the system named is Rattus norvegicus. The experiment in a line: Antiinflammatory activity in Wistar albino rat assessed as inhibition of formalin-induced paw edema at 20 mg/kg, po administered 1 hr prior to formalin challenge measured after 2 hrs relative to control. The format is functional. Summed up: as §1
Data set [11] deals with Rattus norvegicus. Kind of data set: Antiinflammatory activity in po dosed Wistar albino rat assessed as inhibition of formalin-induced paw edema after 3 hrs relative to control. The format is functional.
Data set [12] relates to THP-1. Kind of data set: Cytotoxicity against human THP1 cells assessed as reduction in cell viability. The format is cell-based. Summed up:
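THP-1 cells in DMEM-F12 with 5% FBS, 24-well plates, pretreated 15 min with compound or DMSO vehicle, then stimulated with LPS 0.5 µg/mL plus IFN-γ 150 U/mL for 24 h. Death read as supernatant LDH (iodonitrotetrazolium formazan, 490 nm, fraction of Triton X-100 lysate); survival by MTT; MCP-1 by ELISA. Concentration effects by randomized block ANOVA; 8–11 independent experiments.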

Data set [13] has as its target T1, Prostaglandin G/H synthase 2 (Homo sapiens) (UniProt P35354).
T1 sequence (whole entry): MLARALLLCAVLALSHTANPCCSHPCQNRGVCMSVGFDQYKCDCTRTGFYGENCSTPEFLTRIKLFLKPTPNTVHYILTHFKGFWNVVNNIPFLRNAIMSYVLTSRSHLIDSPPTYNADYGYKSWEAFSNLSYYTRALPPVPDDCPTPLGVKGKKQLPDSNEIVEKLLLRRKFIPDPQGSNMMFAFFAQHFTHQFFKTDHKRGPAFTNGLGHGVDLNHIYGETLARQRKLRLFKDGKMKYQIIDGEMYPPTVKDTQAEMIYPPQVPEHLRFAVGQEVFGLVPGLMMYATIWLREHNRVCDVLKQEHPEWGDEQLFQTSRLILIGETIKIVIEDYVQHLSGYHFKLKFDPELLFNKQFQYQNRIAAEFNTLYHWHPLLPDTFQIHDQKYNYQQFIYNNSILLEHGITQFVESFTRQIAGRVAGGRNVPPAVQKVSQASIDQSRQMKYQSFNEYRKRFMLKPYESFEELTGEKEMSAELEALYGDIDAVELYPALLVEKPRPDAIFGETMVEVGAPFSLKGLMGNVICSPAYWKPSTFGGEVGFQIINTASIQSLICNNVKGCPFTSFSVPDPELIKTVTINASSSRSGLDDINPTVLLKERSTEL
The experiment in a line: Inhibition of human COX2 at 100 uM. Summed up:
(§3)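 Screening kit with ovine COX-1 and human recombinant COX-2, run per manufacturer's protocol; percent inhibition of prostaglandin production measured for each isoform.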

In data set [14] the test system is SH-SY5Y. The experiment in a line: Neuroprotective activity in human SH-SY5Y cells. The format is functional, cell-based. Summed up: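 SH-SY5Y cells seeded at 2 × 10^5/mL in DMEM-F12 with 5% FBS; after 24 h medium replaced by supernatant of THP-1 cells stimulated 24 h with LPS + IFN-γ, or by medium containing 250 µM H2O2, with compound added at transfer. Cell death measured by LDH assay 72 h later; five independent experiments; randomized block ANOVA.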

For data set [15], the target named is T2, Prostaglandin G/H synthase 1 (Ovis aries) (UniProt P05979).
T2 sequence (whole entry): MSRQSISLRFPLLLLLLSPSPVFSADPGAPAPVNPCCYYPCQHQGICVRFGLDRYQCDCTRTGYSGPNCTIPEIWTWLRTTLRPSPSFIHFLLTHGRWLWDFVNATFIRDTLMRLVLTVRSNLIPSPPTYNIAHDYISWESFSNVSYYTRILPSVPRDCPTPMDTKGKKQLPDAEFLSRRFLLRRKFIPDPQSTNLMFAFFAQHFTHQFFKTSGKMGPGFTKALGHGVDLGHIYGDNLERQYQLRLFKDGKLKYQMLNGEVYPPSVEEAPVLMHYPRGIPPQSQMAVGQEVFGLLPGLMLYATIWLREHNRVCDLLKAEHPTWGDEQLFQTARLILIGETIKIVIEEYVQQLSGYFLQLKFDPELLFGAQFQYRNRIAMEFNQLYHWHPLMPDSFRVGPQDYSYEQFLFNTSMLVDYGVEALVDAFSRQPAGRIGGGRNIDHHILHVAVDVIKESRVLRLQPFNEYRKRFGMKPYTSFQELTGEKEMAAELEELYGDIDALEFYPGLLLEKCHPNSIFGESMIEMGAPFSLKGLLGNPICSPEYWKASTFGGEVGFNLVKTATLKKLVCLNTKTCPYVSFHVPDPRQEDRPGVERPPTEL
The experiment in a line: Inhibition of ovine COX1 at 100 uM. The method in brief: as §3

For data set [16], the system named is SH-SY5Y (Homo sapiens). Kind of data set: Neuroprotective activity against LPS and IFN-gamma-induced human THP1 cell supernatant-induced death of human SH-SY5Y cells after 72 hrs by MTT assay. Particulars: THP-1.
Data set [17] can be described thus: Acute toxicity in Wistar albino rat after 24 hrs. The settings on record: in vivo, read-out: ALD50. The format is organism-based. Summed up:
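Male Wistar albino rats (180–200 g), fasted 24 h, groups of five; compound given orally in graded doses of 0.1–3.0 g/kg. Mortality recorded at each dose after 24 h to estimate approximate acute lethal dose (ALD50).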

As to `Cc1ccc(-c2cc(C(F)(F)F)nn2-c2ccc(S(N)(=O)=O)cc2)cc1` [CELECOXIB], the inhibition in vivo at 20 mg/kg in data set [1] stood at 38%; in data set [2] it was 37%; in [3], 41%; in [4], 56%; in [8], 47%; in data set [9], 46%. Moreover, the inhibition in vivo at 20 mg/kg in [10] worked out at 41%. In addition, the IC50 was determined as 5 µM in data set [5] and 70 µM in data set [7]. Further, in data set [6], the Activity is listed as 0%. The ED50 in [11] came to 15.7 mg/kg.

Take `N#Cc1cnn(-c2ccccc2)c1NC(=O)C(=O)NCCCN1CCOCC1`: the EC50 in [12] is greater than 500 µM. Also, the IC50 in data set [5] was 100 µM; in [7], greater than 500 µM.

As to `COc1ccc2c(c1)c(CC(=O)O)c(C)n2C(=O)c1ccc(Cl)cc1` [INDOMETHACIN], in [6], the Activity came to 100%.

As to `N#Cc1cnn(-c2ccccc2)c1NC(=O)C(=O)NC1CCCCC1`, in data set [12], the EC50 came to 80 µM. Also, the half-inhibitory concentration (IC50) in [5] is 250 µM; in data set [7], greater than 500 µM.

In the case of `N#Cc1cnn(-c2ccccc2)c1NC(=O)C(=O)NCCc1ccccc1`, the EC50 in data set [12] is 10 µM.

With `COC(=O)c1nc2c(cnn2-c2ccccc2)c(=O)[nH]1`, the EC50 in data set [12] was 40 µM. For the same compound, the results for the inhibition in data set [13] and in [15] were 14.2% and 16.4%, respectively. The result in [14] was inactive. The IC50 in data set [5] amounted to 20 µM; in [7] it was 100 µM. In data set [16], the result was Active.

In the case of `C[C@@H](NC(=O)C(=O)Nc1c(C#N)cnn1-c1ccccc1)c1ccccc1`, the inhibition in vivo at 20 mg/kg in data set [1] stood at 56%; in [2], 39%; in data set [3], 33%; in data set [4], 44%; in data set [8] it was 50%; in data set [9] it was 39%. Also, in data set [10], the inhibition in vivo at 20 mg/kg came to 36%. The Activity in [6] is reported as 0%. Also, in [17], the LD50 at 24 h was greater than 300 mg/kg. In addition, the ED50 in data set [11] is 18.9 mg/kg.

Turning to `C[C@H](NC(=O)C(=O)Nc1c(C#N)cnn1-c1ccccc1)c1ccccc1`, the inhibition in vivo at 20 mg/kg in [1] worked out at 37%; in data set [2], 41%; in data set [3], 35%; in data set [4] it was 38%; in data set [8] it was 39%; in data set [9], 49%. Moreover, in [10], the inhibition in vivo at 20 mg/kg was 32%. Besides, the Activity in data set [6] was 0%. In [17], the LD50 at 24 h is greater than 300 mg/kg. The ED50 in data set [11] worked out at 22.4 mg/kg.
